# According to ChEMBL document CHEMBL1151684, “Synthesis and antitumoral activity of novel 3-(2-substituted-1,3,4-oxadiazol-5-yl) and 3-(5-substituted-1,2,4-triazol-3-yl) beta-carboline derivatives” (2008):
# Test system: K562
# Assay: Growth inhibition of human K-562 cells after 48 hrs by sulforhodamine B assay
# Type: functional
# Conditions: K562, 48 h
# Method in brief: (§1)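 Sulforhodamine B colorimetric assay following the NCI standard protocol, with doxorubicin as positive control. Each compound was tested at four concentrations in 10-fold dilutions (0.25 to 250). GI50, the concentration giving 50% growth reduction versus untreated control cells, was derived from dose–response curves.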
SMILES,GI50 [µM],LC50 (concentration causing 50% net cell kill) [µM],TGI [µM]
S=c1[nH]nc(-c2cc3c([nH]c4ccccc43)c(-c3ccccc3Cl)n2)o1,20.3,> 100,74
CN(C)c1ccc(-c2nc(-c3n[nH]c(=S)o3)cc3c2[nH]c2ccccc23)cc1,9.55,,
O=[N+]([O-])c1ccc(-c2nc(-c3n[nH]c(=S)o3)cc3c2[nH]c2ccccc23)cc1,46.7,,> 100
CSc1nnc(-c2cc3c([nH]c4ccccc43)c(-c3cccc([N+](=O)[O-])c3)n2)o1,21.3,> 100,81.5
COc1ccc(-c2nc(-c3n[nH]c(=S)o3)cc3c2[nH]c2ccccc23)cc1,26.4,,> 100

# Test system: MCF7
# Assay: Growth inhibition of human MCF7 cells after 48 hrs by sulforhodamine B assay
# Type: functional
# Conditions: MCF7, 48 h
# Method in brief: as §1
SMILES,GI50 [µM],TGI [µM],LC50 (concentration killing 50% of cells) [µM]
S=c1[nH]nc(-c2cc3c([nH]c4ccccc43)c(-c3ccccc3Cl)n2)o1,26.9,> 100,
CN(C)c1ccc(-c2nc(-c3n[nH]c(=S)o3)cc3c2[nH]c2ccccc23)cc1,18.8,,
O=[N+]([O-])c1ccc(-c2nc(-c3n[nH]c(=S)o3)cc3c2[nH]c2ccccc23)cc1,27.6,> 100,
CSc1nnc(-c2cc3c([nH]c4ccccc43)c(-c3cccc([N+](=O)[O-])c3)n2)o1,79.8,> 100,
COc1ccc(-c2nc(-c3n[nH]c(=S)o3)cc3c2[nH]c2ccccc23)cc1,24.9,97,> 100

# Test system: not listed separately
# Assay: Growth inhibition of human NCI-460 cells after 48 hrs by sulforhodamine B assay
# Type: functional
# Conditions: NCI-460, 48 h
# Method in brief: as §1
SMILES,GI50 [µM],TGI [µM],LC50 (concentration for 50% net cell kill) [µM]
S=c1[nH]nc(-c2cc3c([nH]c4ccccc43)c(-c3ccccc3Cl)n2)o1,20.8,> 100,
CN(C)c1ccc(-c2nc(-c3n[nH]c(=S)o3)cc3c2[nH]c2ccccc23)cc1,19.1,,
O=[N+]([O-])c1ccc(-c2nc(-c3n[nH]c(=S)o3)cc3c2[nH]c2ccccc23)cc1,> 100,> 100,
CSc1nnc(-c2cc3c([nH]c4ccccc43)c(-c3cccc([N+](=O)[O-])c3)n2)o1,24.5,99.2,> 100
COc1ccc(-c2nc(-c3n[nH]c(=S)o3)cc3c2[nH]c2ccccc23)cc1,9.2,> 100,

# Test system: 786-0
# Assay: Growth inhibition of human 786-0 cells after 48 hrs by sulforhodamine B assay
# Type: functional
# Conditions: 786-0, 48 h
# Method in brief: as §1
SMILES,GI50 [µM],TGI [µM]
S=c1[nH]nc(-c2cc3c([nH]c4ccccc43)c(-c3ccccc3Cl)n2)o1,27.9,> 100
CN(C)c1ccc(-c2nc(-c3n[nH]c(=S)o3)cc3c2[nH]c2ccccc23)cc1,14.7,
O=[N+]([O-])c1ccc(-c2nc(-c3n[nH]c(=S)o3)cc3c2[nH]c2ccccc23)cc1,73.1,> 100
CSc1nnc(-c2cc3c([nH]c4ccccc43)c(-c3cccc([N+](=O)[O-])c3)n2)o1,> 100,> 100
COc1ccc(-c2nc(-c3n[nH]c(=S)o3)cc3c2[nH]c2ccccc23)cc1,31.6,> 100

# Test system: HT-29
# Assay: Growth inhibition of human HT-29 cells after 48 hrs by sulforhodamine B assay
# Type: functional
# Conditions: HT-29, 48 h
# Method in brief: as §1
SMILES,GI50 [µM],TGI [µM],LC50 (concentration killing 50% of the cells present at the start) [µM]
S=c1[nH]nc(-c2cc3c([nH]c4ccccc43)c(-c3ccccc3Cl)n2)o1,17.4,> 100,
CN(C)c1ccc(-c2nc(-c3n[nH]c(=S)o3)cc3c2[nH]c2ccccc23)cc1,40.5,,
O=[N+]([O-])c1ccc(-c2nc(-c3n[nH]c(=S)o3)cc3c2[nH]c2ccccc23)cc1,31.3,> 100,
CSc1nnc(-c2cc3c([nH]c4ccccc43)c(-c3cccc([N+](=O)[O-])c3)n2)o1,68.1,> 100,
COc1ccc(-c2nc(-c3n[nH]c(=S)o3)cc3c2[nH]c2ccccc23)cc1,20.3,55.3,> 100

# Test system: not listed separately
# Assay: Growth inhibition of human PCO3 cells after 48 hrs by sulforhodamine B assay
# Type: functional
# Conditions: PCO3, 48 h
# Method in brief: as §1
SMILES,GI50 [µM],TGI [µM],LC50 (concentration killing 50% of cells) [µM]
S=c1[nH]nc(-c2cc3c([nH]c4ccccc43)c(-c3ccccc3Cl)n2)o1,21.4,> 100,
CN(C)c1ccc(-c2nc(-c3n[nH]c(=S)o3)cc3c2[nH]c2ccccc23)cc1,14.7,,
O=[N+]([O-])c1ccc(-c2nc(-c3n[nH]c(=S)o3)cc3c2[nH]c2ccccc23)cc1,26,99.2,> 100
CSc1nnc(-c2cc3c([nH]c4ccccc43)c(-c3cccc([N+](=O)[O-])c3)n2)o1,44.2,> 100,
COc1ccc(-c2nc(-c3n[nH]c(=S)o3)cc3c2[nH]c2ccccc23)cc1,17.3,41.1,> 100

# Test system: OVCAR
# Assay: Growth inhibition of human OVCAR cells after 48 hrs by sulforhodamine B assay
# Type: functional
# Conditions: not given
# Method in brief: as §1
SMILES,GI50 [µM],TGI [µM]
S=c1[nH]nc(-c2cc3c([nH]c4ccccc43)c(-c3ccccc3Cl)n2)o1,45.9,> 100
CN(C)c1ccc(-c2nc(-c3n[nH]c(=S)o3)cc3c2[nH]c2ccccc23)cc1,14.7,
O=[N+]([O-])c1ccc(-c2nc(-c3n[nH]c(=S)o3)cc3c2[nH]c2ccccc23)cc1,> 100,> 100
CSc1nnc(-c2cc3c([nH]c4ccccc43)c(-c3cccc([N+](=O)[O-])c3)n2)o1,21.3,> 100
COc1ccc(-c2nc(-c3n[nH]c(=S)o3)cc3c2[nH]c2ccccc23)cc1,> 100,> 100

# Test system: UACC-62
# Assay: Growth inhibition of human UACC-62 cells after 48 hrs by sulforhodamine B assay
# Type: functional
# Conditions: UACC-62, 48 h
# Method in brief: as §1
SMILES,GI50 [µM],"LC50 (concentration killing 50% of cells, NCI protocol) [µM]",TGI [µM]
S=c1[nH]nc(-c2cc3c([nH]c4ccccc43)c(-c3ccccc3Cl)n2)o1,18.1,> 100,80.1
CN(C)c1ccc(-c2nc(-c3n[nH]c(=S)o3)cc3c2[nH]c2ccccc23)cc1,23.8,,
O=[N+]([O-])c1ccc(-c2nc(-c3n[nH]c(=S)o3)cc3c2[nH]c2ccccc23)cc1,38,,> 100
CSc1nnc(-c2cc3c([nH]c4ccccc43)c(-c3cccc([N+](=O)[O-])c3)n2)o1,16.4,> 100,69.4
COc1ccc(-c2nc(-c3n[nH]c(=S)o3)cc3c2[nH]c2ccccc23)cc1,16.8,> 100,47.2
